The target of assay [1] is T1, Interferon alpha/beta receptor 1 (Homo sapiens) (UniProt P17181).
T1 sequence (whole entry): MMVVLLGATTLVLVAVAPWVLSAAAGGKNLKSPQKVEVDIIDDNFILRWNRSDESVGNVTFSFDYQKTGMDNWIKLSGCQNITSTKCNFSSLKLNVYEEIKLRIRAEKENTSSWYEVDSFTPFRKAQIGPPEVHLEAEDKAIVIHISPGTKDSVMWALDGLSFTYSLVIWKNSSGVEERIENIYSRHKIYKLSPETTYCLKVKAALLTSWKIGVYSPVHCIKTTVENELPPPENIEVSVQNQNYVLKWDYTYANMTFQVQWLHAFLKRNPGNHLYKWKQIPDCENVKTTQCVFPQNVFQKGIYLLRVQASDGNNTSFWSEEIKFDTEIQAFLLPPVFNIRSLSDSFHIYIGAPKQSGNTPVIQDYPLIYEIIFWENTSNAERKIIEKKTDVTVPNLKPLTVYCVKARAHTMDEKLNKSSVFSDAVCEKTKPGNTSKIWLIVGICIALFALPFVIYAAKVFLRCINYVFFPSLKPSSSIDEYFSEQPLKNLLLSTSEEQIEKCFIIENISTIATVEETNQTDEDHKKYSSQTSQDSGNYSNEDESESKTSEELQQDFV
Kind of assay: Antagonist activity at IFNAR in human Daudi cells assessed as reduction of IFN-inducible Stat1:Stat3-pIRE complex formation at 100 umol by electrophoretic mobility shift assay. Format: functional, cell-based.

Assay [2] deals with T1, Interferon alpha/beta receptor 1 (Homo sapiens). Briefly: Activity at IFNAR in human Daudi cells assessed as induction of stat1 tyrosine phosphorylation at 100 umol after 5 to 30 mins. In kind it is cell-based.
For assay [3] the target is unchanged. Briefly: Antagonist activity at IFNAR in human Daudi cells assessed as reduction of IFN-inducible Stat1:Stat1-pIRE complex formation at 100 umol by electrophoretic mobility shift assay. In kind it is functional, cell-based.
Assay [4] has the same target. Kind of assay: Antagonist activity at IFNAR in human Daudi cells assessed as inhibition of IFN-inducible Stat1 tyrosine phosphorylation by SDS-PAGE. In kind it is functional, cell-based. The method in brief: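 Daudi cells were left untreated or exposed to IFN alfacon-1 (100 pg) for 15 min, with or without compound (dose–response 20–100 µM). Lysates were run on SDS-PAGE, transferred to nitrocellulose and immunoblotted for phospho-Stat1. Membranes were stripped and reprobed for total Stat1, or β-actin served as the loading control.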

The source made the active and inactive calls. The rule behind the calls is not given here.

Take `CN(C)CCSc1ccc(-c2cc(-c3ccco3)nc(SCCN(C)C)n2)cc1`: the outcome in assay [1] and in assay [3] was Active. In addition, in assay [2], the result was inactive. For the same molecule, the Activity entry in assay [4] was “Dose-dependent effect”.

Turning to `CC(C)OCCCNc1cc(OCCN(C)C)nc(OCCCN)n1`, the outcome in assay [2] was inactive.

Turning to `CCOc1cc(OCCN(C)C)nc(NCCCOC(C)C)n1`, the result in assay [2] was inactive.

In the case of `COCCNc1cc(OC(C)C)nc(OC(C)C)n1`, the result in assay [2] was inactive.

For the molecule `COCCNc1nc(OCCCCNC(=N)N)cc(OCCN(C)C)n1`, the result in assay [2] was inactive.

Consider `CC(C)OCCCNc1cc(OCCN(C)C)nc(OCCCNC(=N)N)n1`, for which the outcome in assay [2] was inactive.

For `COCCNc1cc(OCCN(C)C)nc(OCCNC(=N)N)n1`, the result in assay [2] was inactive.

For the molecule `CN(C)CCSc1ccc(-c2cc(-c3cccs3)nc(SCCN(C)C)n2)cc1`, the result in assay [1] and in assay [3] was Active. For the same molecule, the outcome in assay [2] was inactive. For the same molecule, in assay [4], the Activity entry is “Dose-dependent effect”.

`CCOc1cc(OCCCCN)nc(NCCCOC(C)C)n1`: in assay [2], the result was inactive.

Take `CC(C)OCCCNc1nc(OCCN(C)C)cc(OC(C)C)n1`: the result in assay [2] was inactive.

In the case of `CCOc1cc(OCCCN)nc(NCCCOC(C)C)n1`, the outcome in assay [2] was inactive.

In the case of `COCCNc1cc(OCCN(C)C)nc(Oc2ccc(CCN)cc2)n1`, the outcome in assay [2] was inactive.

Turning to `COCCNc1cc(OCCN(C)C)nc(OCCCN)n1`, the result in assay [2] was inactive.

With `COCCNc1cc(OCCN(C)C)nc(OCCCNC(=N)N)n1`, the outcome in assay [2] was inactive.

On to `CC(C)OCCCNc1nc(OCCCN)cc(OC(C)C)n1`, for which the result in assay [2] was inactive.

Turning to `COCCNc1cc(OCCN(C)C)nc(OCCN)n1`, the result in assay [2] was inactive.

Regarding `CN(C)CCSc1nccc(-c2ccco2)n1`, the result in assay [2] was inactive.

For `CC(C)Oc1cc(OCCN(C)C)nc(OCCN(C)C)n1`, the outcome in assay [2] was inactive.

Regarding `CCOc1cc(N(C)C)nc(NCCCOC(C)C)n1`, the result in assay [2] was inactive.

In the case of `CN(C)CCSc1nccc(-c2cccs2)n1`, the result in assay [2] was inactive.

On to `CC(C)OCCCNc1nc(OCCCCN)cc(OCCN(C)C)n1`, for which the result in assay [2] was inactive.

For `CCOc1cc(OCCN(C)C)nc(OCCN(C)C)n1`, the result in assay [2] was inactive.

For the molecule `CC(C)OCCCNc1cc(OCCN(C)C)nc(Oc2ccc(CCN)cc2)n1`, the result in assay [2] was inactive.

On to `CC(C)OCCCNc1nc(OCCN)cc(OCCN(C)C)n1`, for which, in assay [2], the result was inactive.

With `COCCNc1nc(OCCCCN)cc(OCCN(C)C)n1`, the result in assay [2] was inactive.

`CC(C)OCCCNc1nc(OCCCCNC(=N)N)cc(OCCN(C)C)n1`: the result in assay [2] was inactive.

The values are drawn from ChEMBL document CHEMBL1149913, “De novo design of nonpeptidic compounds targeting the interactions between interferon-alpha and its cognate cell surface receptor” (J Med Chem, 2008).
